Data published in ChEMBL document CHEMBL1140911, “Semisynthesis, biological activity, and molecular modeling studies of C-ring-modified camptothecins” (J Med Chem, 2009).
Structures can show the parent of a compound that is named as a salt. Calls of active or inactive are those of the source. The calls are words filed in the database; no cut-off is given here.

How the values were obtained:
[1] = tested on: NCI-H460; assay: Antiproliferative activity against human NCI-H460 cells after short term exposure for 1 hr measured after 72 hrs in drug-free medium; format: functional, cell-based
Procedure, shortened: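 NCI-H460 human NSCLC cells grown in RPMI 1640 with 10% FCS. IC50 is the concentration giving 50% decrease in cell growth relative to untreated control.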

[2] = biological target: T1, DNA topoisomerase 1 (Homo sapiens) (UniProt P11387); assay: Induction of human recombinant topoisomerase 1-mediated SV40 DNA cleavage at 1 to 50 uM after 30 mins by PAGE
T1 sequence (whole entry): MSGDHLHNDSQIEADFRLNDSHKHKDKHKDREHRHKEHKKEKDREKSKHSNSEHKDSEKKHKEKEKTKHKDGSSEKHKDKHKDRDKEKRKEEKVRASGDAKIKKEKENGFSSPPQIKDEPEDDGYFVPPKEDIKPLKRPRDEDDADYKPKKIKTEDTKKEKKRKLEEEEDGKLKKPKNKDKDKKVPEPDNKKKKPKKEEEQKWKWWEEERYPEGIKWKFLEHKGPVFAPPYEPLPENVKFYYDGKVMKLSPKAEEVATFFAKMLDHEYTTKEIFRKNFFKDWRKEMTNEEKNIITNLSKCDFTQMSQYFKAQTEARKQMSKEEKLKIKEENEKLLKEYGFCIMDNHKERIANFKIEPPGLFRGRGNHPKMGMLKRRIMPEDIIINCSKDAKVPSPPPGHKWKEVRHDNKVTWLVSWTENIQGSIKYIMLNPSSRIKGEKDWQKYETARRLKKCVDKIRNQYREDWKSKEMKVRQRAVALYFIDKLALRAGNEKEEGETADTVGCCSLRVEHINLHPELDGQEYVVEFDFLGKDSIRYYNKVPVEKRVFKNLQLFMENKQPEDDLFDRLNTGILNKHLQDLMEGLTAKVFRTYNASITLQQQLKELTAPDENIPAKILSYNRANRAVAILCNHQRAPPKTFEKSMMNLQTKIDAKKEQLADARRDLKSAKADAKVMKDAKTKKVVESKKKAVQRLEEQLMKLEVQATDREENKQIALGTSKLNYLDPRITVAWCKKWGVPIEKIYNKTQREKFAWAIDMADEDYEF
Procedure, shortened: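 Substrate was a gel-purified 751-bp BamHI-EcoRI SV40 DNA fragment, uniquely 3′-end labeled (20 000 cpm/sample). It was reacted with full-length human recombinant topo I and drug at 1, 10 and 50 µM in 10 mM Tris-HCl pH 7.6, 150 mM KCl, 5 mM MgCl2, 15 µg/mL BSA, 0.1 mM DTT, 30 min at 37 °C. Stopped with 0.5% SDS/0.3 mg/mL proteinase K, 45 min, 42 °C. Run on denaturing 8% polyacrylamide gel and quantified by phosphorimaging. Band intensity was compared with SN38 reference.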

Row | SMILES | IC50 [1] [µM] | Activity [2]
1 | CC[C@@]1(O)C(=O)OCc2c1cc1n(c2=O)Cc2cc3c(CN(C)C)c(O)ccc3nc2-1 [TOPOTECAN HYDROCHLORIDE] | 0.61 | –
2 | CC[C@@]1(O)C(=O)OCc2c1cc1c3nc4ccccc4cc3c3nnc2n13 | 10.6 | Active
3 | CCc1c2c(nc3ccc(O)cc13)-c1cc3c(c(=O)n1C2)COC(=O)[C@]3(O)CC [7-ETHYL-10-HYDROXYCAMPTOTHECIN] | 0.13 | Active
4 | CC[C@@]1(O)C(=O)OCc2c1cc1n(c2=O)[C@@H](F)c2cc3ccccc3nc2-1 | 56 | Active
5 | CC[C@@]1(O)C(=O)OCc2c1cc1n(c2=O)[C@@H](N(NC(=O)OC(C)(C)C)C(=O)OC(C)(C)C)c2cc3ccccc3nc2-1 | > 173 | –
6 | CC[C@@]1(O)C(=O)OCc2c1cc1n(c2=O)[C@H](N(NC(=O)OC(C)(C)C)C(=O)OC(C)(C)C)c2cc3ccccc3nc2-1 | 77 | Active
7 | CC[C@@]1(O)C(=O)OCc2c1cc1n(c2=O)[C@H](N(NC(=O)OCc2ccccc2)C(=O)OCc2ccccc2)c2cc3ccccc3nc2-1 | 60 | –
8 | CC[C@@]1(O)C(=O)OCc2c1cc1n(c2=O)[C@@H](N=[N+]=[N-])c2cc3ccccc3nc2-1 | 11.5 | –
9 | CC[C@@]1(O)C(=O)OCC2=C1C=C1c3nc4ccccc4cc3C3NN=C2N13 (mixture of isomers) | 46.8 | Active
10 | CC[C@@]1(O)C(=O)OCc2c1cc1n(c2=O)[C@@H](N(NC(=O)OCc2ccccc2)C(=O)OCc2ccccc2)c2cc3ccccc3nc2-1 | 85 | –
11 | CC[C@@]1(O)C(=O)OCc2c1cc1n(c2=O)C(C)c2cc3ccccc3nc2-1 (mixture of isomers) | 5.9 | Active
12 | CC[C@@]1(O)C(=O)OCc2c1cc1n(c2=O)C(N)c2cc3ccccc3nc2-1 (stereo not given in full) | 30 | Active
13 | CC[C@@]1(O)C(=O)OCc2c1cc1n(c2=O)C(CCCO)c2cc3ccccc3nc2-1 (mixture of isomers) | 16 | –
14 | CC[C@@]1(O)C(=O)OCc2c1cc1n(c2=O)[C@H](F)c2cc3ccccc3nc2-1 | 56 | Active
15 | CC[C@@]1(O)C(=O)OCc2c1cc1n(c2=O)[C@H](N=[N+]=[N-])c2cc3ccccc3nc2-1 | 6.7 | Active
16 | CC[C@@]1(O)C(=O)OCc2c1cc1n(c2=O)C(N=[N+]=[N-])(N=[N+]=[N-])c2cc3ccccc3nc2-1 (stereo not given in full) | 9.3 | –
